E-selectin induc = E-selectin induction in HUVECs, primary screen, imaging, HUVEC, immunofluorescence imaging, single point | P16581 | normalized: neutral wells 0, TNF-alpha wells 100 | activation, % at 7.58 µM | 260,000 compounds, 0.37% hits | AID 686992, 2013;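 active = mean E-selectin-positive cell signal at least 10% of the positive control, reached in at least 60% of replicates, without over 20% cell loss; inconclusive = no rule given, readout overlaps actives, possibly toxicity-flagged; inactive = the rest, including those meeting only one limit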
Target sequence (P16581 whole entry, looked up): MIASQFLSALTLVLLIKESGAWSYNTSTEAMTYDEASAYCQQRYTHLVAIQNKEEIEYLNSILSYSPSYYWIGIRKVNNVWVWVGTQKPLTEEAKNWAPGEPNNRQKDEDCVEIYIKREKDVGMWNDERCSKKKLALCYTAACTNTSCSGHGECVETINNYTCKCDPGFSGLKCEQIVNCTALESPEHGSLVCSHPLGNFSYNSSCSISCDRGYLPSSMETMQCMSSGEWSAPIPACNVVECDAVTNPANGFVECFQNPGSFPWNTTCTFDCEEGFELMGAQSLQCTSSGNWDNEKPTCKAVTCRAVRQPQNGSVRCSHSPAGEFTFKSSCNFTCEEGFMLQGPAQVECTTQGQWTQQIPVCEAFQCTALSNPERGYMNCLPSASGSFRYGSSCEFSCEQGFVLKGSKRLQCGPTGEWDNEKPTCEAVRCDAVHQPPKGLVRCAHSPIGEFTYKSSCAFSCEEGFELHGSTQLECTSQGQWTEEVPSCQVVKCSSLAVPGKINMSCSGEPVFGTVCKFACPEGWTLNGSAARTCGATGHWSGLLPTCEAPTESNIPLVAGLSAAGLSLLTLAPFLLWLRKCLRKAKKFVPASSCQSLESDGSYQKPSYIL
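Test system: HUVEC; input: 3,000 HUVEC/well; measured by: immunofluorescence imaging; read-out: % PE-positive cells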
C2C12 statin = suppressors of statin myotoxicity in C2C12 myotubes, primary screen, cell-based, single point, plate reader; C2C12 myotubes + simvastatin, ATP luminescence, 48 h; scaled: DMSO 0, geranylgeraniol control 100; rescue of ATP level, % at 7.49 µM; 330,000 compounds, 0.78% hits; AID 602340, 2012;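 active = mean ATP rescue above about 67%, or every replicate alone reaching that limit, limit read from the data, passing the limit was not always enough; inconclusive = no clear call, values can overlap the other calls; inactive = mean under the limit and some replicate under it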;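 also: myotubes were challenged with 10 µM simvastatin during compound exposure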
DENV2 CPE rescue = inhibitors of DENV2 cytopathic effect, primary screen, cell-based, plate reader, single concentration. DENV2-infected cells, cytopathic effect rescue. 350,000 compounds, 1.7% hits. CPE inhibition, % at 9.99 µM. AID 651640, 2012; in the data active = CPE inhibition above about 20%, passing the limit was not always enough; inconclusive = no clear call, values can overlap the other calls; tested in BHK-21 cells
Xi reactivation = activators of inactive X chromosome reactivation, primary screen, imaging, XiGFP fibroblasts, GFP high-content imaging, set 2. XiGFP mouse fibroblasts, % GFP-positive cells imaging, 3 d; cells co-treated with 5-aza-dC sensitizer; scaled so ellipticine positive control = 100%. activation, % at 7.58 µM. 360,000 compounds, 0.055% hits. AID 743238, 2013;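 active = mean normalized replicate activation at least 10% and every replicate at or above 10%; inconclusive = only one of the two criteria met; inactive = mean below 10% and not all replicates reach 10%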
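System: SV40-immortalized XiGFP fibroblast cells, line 68-5-11 / Incubation: 3-day compound exposure, then 15 min fixation at room temperature / Compound: single concentration per compound, delivered by pin transfer / Buffer or medium: DMEM plus 5-aza-dC sensitizer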
PglD DTNB = C. jejuni PglD acetyltransferase inhibitors, primary screen, biochemical, DTNB colorimetric, single point; UDP-N-acetylbacillosamine N-acetyltransferase PglD (Campylobacter jejuni); purified PglD enzyme, DTNB colorimetric CoA detection; inhibition, % at 12.5 µM; 360,000 compounds, 0.098% hits; AID 602405, 2012; in the data active = inhibition above about 16%, passing the limit was not always enough; inconclusive = no clear call, values can overlap the other calls
FGF22 binding = binders of human FGF22 protein, primary screen, FGF22 synaptogenesis inhibitor project, biophysical, thermal shift, single point. Fibroblast growth factor 22 (Homo sapiens), Q9HCT0. recombinant FGF22 thermal shift, SYPRO orange fluorescence; percent of sucrose octasulfate shift, DMSO zero. activity (Tm shift, normalised), % at 9.99 µM. 340,000 compounds, 1.5% hits;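 active = mean Tm shift, scaled 0 neutral to 100 positive control, at about 1.3% or above, every replicate too, limit read from the data; inconclusive = no clear call, values can overlap the other calls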
Target sequence (Q9HCT0 whole entry, looked up): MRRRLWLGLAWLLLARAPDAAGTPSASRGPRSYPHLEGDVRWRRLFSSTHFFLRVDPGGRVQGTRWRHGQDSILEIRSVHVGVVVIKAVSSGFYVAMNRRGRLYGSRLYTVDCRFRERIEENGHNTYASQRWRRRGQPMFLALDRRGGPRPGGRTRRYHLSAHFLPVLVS
Large screens that a line does not name were inactive. This is a sample that favours compounds with a hit; in the whole collection about 3.3% have one here.

COc1ccc(NC(=O)N(C)C[C@@H]2Oc3ccc(NC(=O)CCC(F)(F)F)cc3CC(=O)N([C@@H](C)CO)C[C@H]2C)cc1	none
COc1ccccc1C#Cc1ccc([C@@H]2[C@H](C#N)N(C(=O)C3CCC3)[C@H]2CO)cc1	none
O=C(C[C@H]1C[C@@H]2c3cc(NC(=O)Nc4ccccc4F)ccc3O[C@@H]2[C@@H](CO)O1)NC1CCCC1	DENV2 CPE rescue 23
O=C(Nc1ccc2ccccc2c1)C(C1CC1)n1c(=O)c(-c2cc3ccccc3[nH]2)nc2ccccc21 (stereo not given)	DENV2 CPE rescue 47 (no result: C2C12 statin, PglD DTNB)
CCOP(=O)(OCC)C(NC(=O)Nc1c(C)cc(C)cc1C)c1ccccc1 (stereo not given)	FGF22 binding 43 (no result: E-selectin induc)
COc1ccc(-n2c(C)cc(C=O)c2C)cc1Cl	C2C12 statin 102.5 (no result: E-selectin induc, DENV2 CPE rescue, Xi reactivation, FGF22 binding)
Cc1c(C(C)C)c(=O)n(-c2ccc(S(=O)(=O)NCc3ccccc3)cc2)n1C	FGF22 binding 43 (no result: E-selectin induc, C2C12 statin, PglD DTNB)
O=c1c2ccccc2nc(-c2ccc(Cl)cc2Cl)n1CCCn1ccnc1	C2C12 statin 100 (no result: E-selectin induc, DENV2 CPE rescue, Xi reactivation, FGF22 binding)
COc1ccc(-c2ccc([C@H]3[C@@H](CO)N4CCCCN(CC5CCOCC5)C[C@H]34)cc2)cc1	DENV2 CPE rescue 33
CCCNS(=O)(=O)c1ccc2c(c1)n(C)c(=O)n2C	none (no result: E-selectin induc)
CCOc1cccc(C(=O)NC(=S)Nc2ccc(N3CCCC3)cc2)c1	none (no result: E-selectin induc, DENV2 CPE rescue, Xi reactivation, FGF22 binding)
O=C1CCCC2=C1C(c1ccc(O)c(O)c1)Nc1ccc3ncccc3c12 (stereo not given)	none (no result: E-selectin induc)
C[C@H](CO)N1C[C@H](C)[C@H](CN(C)C(=O)Nc2ccc3c(c2)OCO3)Oc2ccc(NC(=O)CCCCCC(=O)Nc3ccccc3N)cc2C1=O	DENV2 CPE rescue 48 (no result: C2C12 statin, PglD DTNB)
COc1cc(O)c(C(C)=O)c2c1C=CC(C)(C)O2	DENV2 CPE rescue 26.7 (no result: E-selectin induc, Xi reactivation)
COCC(=O)Nc1ccc2c(c1)[C@@H]1C[C@H](CC(=O)NCc3ccc(Cl)cc3)O[C@@H](CO)[C@@H]1O2	none
COc1ccc(OCCNS(=O)(=O)c2cccc([N+](=O)[O-])c2)cc1	FGF22 binding 43.2 (no result: E-selectin induc, C2C12 statin, PglD DTNB)
Cc1cc(OCC(=O)NC2CC(C)(C)NC(C)(C)C2)c(C)cc1Br	DENV2 CPE rescue 42.1
O=C(Cn1nnc2c(cnn2-c2ccccc2)c1=O)NCc1cccs1	none (no result: E-selectin induc, DENV2 CPE rescue, Xi reactivation, FGF22 binding)
CC(C)CNC(=O)C1(C)CCCN1C(=O)c1ccncc1 (stereo not given)	none
C[C@@H]1CN([C@H](C)CO)C(=O)c2cc(C3=CCCCC3)cnc2O[C@H]1CN(C)S(C)(=O)=O	none (no result: DENV2 CPE rescue, PglD DTNB, FGF22 binding)
COc1cccc(NC(=O)CCN2C(=O)C3CC=CCC3C2=O)c1 (stereo not given)	DENV2 CPE rescue 28.7
CC(C)(C)OC(=O)C[C@@H]1C/C=C\C[C@H](CC(=O)NCCO)C(=O)N2CCC[C@H]2COC1=O	E-selectin induc inconclusive, DENV2 CPE rescue 82.6
C[C@@H]1CN([C@H](C)CO)C(=O)Cc2cc(NS(=O)(=O)c3cn(C)cn3)ccc2O[C@@H]1CN(C)C(=O)Nc1ccc2c(c1)OCO2	none
C[C@H]1CCCCO[C@H](CN(C)C(=O)Nc2ccc(F)cc2)[C@@H](C)CN([C@@H](C)CO)C(=O)c2cc(NS(=O)(=O)c3ccc(F)cc3)ccc2O1	DENV2 CPE rescue 27 (no result: C2C12 statin)
Cc1noc(C)c1NC(=O)Nc1cccc2c1O[C@H](CN(C)Cc1ccc(-c3ccccc3)cc1)[C@@H](C)CN([C@@H](C)CO)C2=O	C2C12 statin 98, DENV2 CPE rescue inconclusive
C[C@@H]1CN([C@@H](C)CO)C(=O)Cc2cc(NC(=O)Cc3cn(C)c4ccccc34)ccc2O[C@H]1CN(C)S(=O)(=O)c1cccs1	none
CC(C)(C)NC(=O)CN(Cc1ccc2c(c1)OCO2)C(=O)CNS(=O)(=O)c1ccc(F)cc1	none (no result: C2C12 statin)
CO[C@H]1CN(C)C(=O)c2ccc(NS(=O)(=O)C3CCCCC3)cc2OC[C@@H](C)NC[C@H]1C	none
Oc1ccccc1C=NNC(=S)Nc1ccc(F)cc1	none
O=C(COC(=O)CN1C(=O)NC2(CCCC2)C1=O)Nc1ccc(C(F)(F)F)cc1[N+](=O)[O-]	DENV2 CPE rescue 32 (no result: E-selectin induc)
O=C(c1cccnc1)N1CCCCN2[C@H](CO)[C@H](c3ccc(C#Cc4ccccc4)cc3)[C@@H]2C1	none (no result: E-selectin induc, C2C12 statin, DENV2 CPE rescue, Xi reactivation, FGF22 binding)
O=C(NCC1CC1)[C@@H]1[C@@H](CO)[C@@H]2Cn3c(ccc(/C=C/c4ccccc4)c3=O)[C@H]1N2C(=O)C1CCC1	none
COCc1cc(SC2CCCCC2)nc(C)n1	FGF22 binding 43 (no result: E-selectin induc, C2C12 statin, PglD DTNB)
CCCN1C[C@@H](C)[C@H](OC)CN(C)C(=O)c2ccc(NS(=O)(=O)c3ccccc3)cc2OC[C@@H]1C	DENV2 CPE rescue 37
CC(=O)NC1=NC(=O)/C(=C/c2cc(C)n(-c3cccc(C(=O)O)c3)c2C)S1	FGF22 binding 43 (no result: E-selectin induc, C2C12 statin, PglD DTNB)
Cc1cc(C(=O)Nc2ccc3c(c2)C(=O)N(C)[C@@H]2CC[C@@H](CC(=O)NC4CCCC4)O[C@H]2CO3)no1	none
C/C(=N\NC(=O)c1ccc(NS(=O)(=O)c2cccs2)cc1)c1ccc(Cl)cc1	none (no result: E-selectin induc, C2C12 statin, DENV2 CPE rescue, PglD DTNB, FGF22 binding)
COc1ccc(OCCNS(=O)(=O)c2ccccc2)cc1	none (no result: E-selectin induc, C2C12 statin, DENV2 CPE rescue, Xi reactivation, FGF22 binding)
CCSC1=NCCN1S(=O)(=O)c1ccccc1	FGF22 binding 43.7 (no result: E-selectin induc, C2C12 statin, PglD DTNB)
Nc1nc(SCC(=O)NCCO)nc2sc3c(c12)CCCC3	FGF22 binding 43 (no result: PglD DTNB)
CC1(C(=O)NS(=O)(=O)Cc2cccc(Cl)c2)CCN1C(=O)c1cccc(F)c1 (stereo not given)	none
C[C@H](CO)N1C[C@H](C)[C@@H](CN(C)C(=O)Nc2ccccc2)Oc2ccc(NC(=O)Nc3ccc(C(F)(F)F)cc3)cc2CC1=O	none
O=C(C/C=N/OCc1c(Cl)cccc1Cl)c1cnc(-c2ccccc2)s1	C2C12 statin 108 (no result: E-selectin induc, DENV2 CPE rescue, Xi reactivation, FGF22 binding)
COc1ccc2nc(NC(=O)CCN3C(=O)c4ccccc4C3=O)sc2c1	none (no result: E-selectin induc, DENV2 CPE rescue, Xi reactivation, FGF22 binding)
CC(=O)OCC(=O)C1=CCC2C3CCC4=CC(=O)C=CC4(C)C3(F)C(OC(C)=O)CC12C (stereo not given)	FGF22 binding 43 (no result: E-selectin induc, C2C12 statin)
O=C(O)C[C@H]1C[C@H]2c3cc(NC(=O)c4ccc5c(c4)OCO5)ccc3O[C@H]2[C@@H](CO)O1	none
O=C(c1cc(=O)[nH]c2ccccc12)N1CCN(c2ccc([N+](=O)[O-])cc2)CC1	E-selectin induc 33 (no result: Xi reactivation)

Screens: PubChem BioAssay, Broad Institute
